Rows were chosen to be rich in hits. Some 3.5% of all compounds tested hit in one or more screens of this group.
MrgX1 PAM = allosterically activates human MrgX1 receptor signaling. AID 588675. actives 0.63% (n = 310,000). MrgX1-HEK293, Fluo-4 calcium flux, FDSS; stronger effect = higher value. Q96LB2. B-score at 10 µM;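 active = plate-corrected calcium response at least 3 library SD above typical, normal starting fluorescence, not activating the receptor alone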;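 note: compound read alongside a low EC10 to EC30 dose of BAM8-22 agonist; peak minus trough fluorescence over baseline measured at the second addition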
Target sequence (Q96LB2 whole entry, looked up): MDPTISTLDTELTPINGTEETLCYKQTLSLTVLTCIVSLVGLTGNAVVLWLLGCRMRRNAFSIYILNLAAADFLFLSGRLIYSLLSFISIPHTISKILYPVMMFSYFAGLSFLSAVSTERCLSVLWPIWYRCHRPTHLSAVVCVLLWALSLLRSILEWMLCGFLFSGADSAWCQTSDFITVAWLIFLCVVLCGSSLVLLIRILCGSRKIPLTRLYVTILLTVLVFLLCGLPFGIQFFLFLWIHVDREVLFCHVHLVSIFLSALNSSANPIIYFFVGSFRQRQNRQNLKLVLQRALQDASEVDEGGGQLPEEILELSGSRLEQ
MrgX1 antag = blocks BAM8-22 activation of human MrgX1 receptor | Q96LB2 | MRGX1-HEK293 calcium flux, Fluo-4, BAM8-22 antagonism; stronger effect = lower value | B-score at 10 µM | actives 1.3% (n = 310,000);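 active = calcium-response B-score plate-corrected more than 3 library SD below zero, starting fluorescence within 5 deviations, no agonist response on first addition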;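 note: peak minus trough fluorescence over baseline after final BAM8-22 challenge near maximal dose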
MrgX1 agonist = human MrgX1 receptor agonism, primary screen; Q96LB2; actives 0.44% (n = 310,000); AID 588627; B-score at 10 µM; MrgX1-HEK293 cells, Fluo-4 calcium fluorescence, agonist mode; stronger effect = higher value;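 active = calcium response B-score plate-corrected fluorescence ratio at least 3 library SD, with starting fluorescence B-score inside 5 SD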
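Test system: Stable human MrgX1 HEK293 cell line | Schedule: Overnight plating before 1 h dye loading | Read-out basis: Baseline-normalised fluorescence change ratio, B-scored | Detection: Kinetic calcium dye fluorescence, Fluo-4 NW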
RGS4 inh = human RGS4 inhibition; P49798; HEK293 M3R/RGS4 inducible, Fluo-4 calcium flux; stronger effect = higher value; triggered by carbachol at its EC20; B-score at 10 µM; actives 0.45% (n = 310,000); AID 463165;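 active = B-score, a plate-corrected calcium signal, over three deviations above library mean, with baseline fluorescence within five deviations of library mean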;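 note: RGS4 expression induced by doxycycline in cells with stable M3 receptor; B-score is computed from the integrated fluorescence ratio over baseline after carbachol; higher B-score means a larger calcium signal and so more RGS4 inhibition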
Target sequence (P49798 whole entry, looked up): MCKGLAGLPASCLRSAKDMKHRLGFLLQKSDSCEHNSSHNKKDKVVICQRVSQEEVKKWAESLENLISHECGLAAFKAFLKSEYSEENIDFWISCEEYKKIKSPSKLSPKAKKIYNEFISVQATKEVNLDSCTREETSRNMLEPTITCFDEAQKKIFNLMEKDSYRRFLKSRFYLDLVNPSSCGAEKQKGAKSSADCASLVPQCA
RGS4 act = RGS4 potentiation or activation; HEK293 M3R/inducible RGS4, carbachol calcium flux Fluo4; stronger effect = lower value; B-score at 10 µM; actives 0.92% (n = 310,000); AID 463111;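 active = B-score of the integrated calcium signal more than 4 SD below the library mean, with starting fluorescence not abnormally high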;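 note: negative B-score means reduced calcium response which marks RGS4 activation or potentiation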
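Test system: HEK293 cells with stable M3R and inducible RGS4; also added: carbachol at ECmax as muscarinic agonist stimulus; schedule: dye loading 30 min 37 °C, buffer rest 30 min RT; technique: kinetic calcium fluorescence imaging with Fluo4-AM dye, 2 µM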
MrgX1 allo conf = reconfirmed allosteric activator of human MrgX1 receptor; shares compounds with MrgX1 PAM; MrgX1-HEK293, Fluo-4 calcium fluorescence, FDSS; activation (ratio percentage), % at 10 µM; actives 13% (n = 1,200); AID 602413;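 active = ratio at least 3 SD above the weak peptide control, stable starting fluorescence, no direct agonism earlier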;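 note: compound followed by low BAM8-22 agonist challenge near EC20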
HEK293 Ca flux = activity in parental HEK293 cells lacking MrgX1 | Fluo-4 calcium fluorescence, FDSS | actives 2% (n = 4,000) | shares compounds with MrgX1 antag | fluorescence ratio F(max-min)/F0 at 10 µM;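 active = duplicate-averaged calcium fluorescence ratio at least three times the standard deviation of buffer wells, a nonspecific response in parental cells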
HEK293 Ca counter = counter-screen for MrgX1 allosteric activators: effect in parental HEK293 cells. shares compounds with MrgX1 antag. parental HEK293 calcium flux, Fluo-4 fluorescence ratio; stronger effect = higher value. fluorescence ratio F(max-min)/F0 at 10 µM. actives 0.4% (n = 4,000);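 active = calcium fluorescence ratio, averaged over duplicates, at least 3 SD of the buffer-well ratio, meaning a nonspecific response in receptor-free cells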;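 note: untransfected parental HEK293 lacking MrgX1 used as counterscreen for MrgX1 allosteric activators; fluorescence change taken during the second addition on a kinetic imager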
HEK293 Ca cntr2 = MrgX1 activator counter-screen hit in parental HEK293 cells. shares compounds with MrgX1 antag. Fluo-4 calcium fluorescence (FDSS); stronger effect = higher value. fluorescence ratio F(max-min)/F0 at 10 µM. actives 8.7% (n = 4,000). AID 624115;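 active = calcium fluorescence ratio at least three times the spread of buffer wells, meaning a non-specific response in parental cells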
Of the large screens only hits and unclear results are named; the others gave an inactive call (follow-up assays come after a bar, where shown).

O=C(COc1ccccc1Br)NC1CCCC1	MrgX1 PAM 7.3 | MrgX1 allo conf inactive | HEK293 Ca flux inactive | HEK293 Ca counter inactive | HEK293 Ca cntr2 inactive
COC(=O)C1CCN(c2cc(Cl)nc(N)n2)CC1	MrgX1 PAM 8.1 | MrgX1 allo conf inactive | HEK293 Ca flux inactive | HEK293 Ca counter inactive | HEK293 Ca cntr2 inactive
O=C(O)CSc1ncnc2scc(-c3ccc(Br)cc3)c12	MrgX1 PAM 10 | MrgX1 allo conf inactive | HEK293 Ca flux inactive | HEK293 Ca counter inactive | HEK293 Ca cntr2 inactive
CCOc1cc(/C=C2/C(=N)N3C(=NC2=O)SN=C3S(=O)(=O)CC)ccc1OC(=O)c1ccco1	MrgX1 PAM 35 | MrgX1 allo conf 24% | HEK293 Ca flux inactive | HEK293 Ca counter inactive | HEK293 Ca cntr2 inactive
Cc1ccccc1OCCNc1ccc(C(F)(F)F)cc1[N+](=O)[O-]	none
CC(C)Sc1nc(N)nc(-c2cccs2)c1C#N	MrgX1 PAM 9.1 | MrgX1 allo conf inactive | HEK293 Ca flux inactive | HEK293 Ca counter inactive | HEK293 Ca cntr2 inactive
O=C(NNC(=O)C(c1ccccc1)c1ccccc1)c1ccccn1	none
CCC(C)n1c(NC(=O)c2ccccc2)c(C#N)c2nc3ccccc3nc21 (configuration not stated)	MrgX1 PAM 7.9 | MrgX1 allo conf inactive | HEK293 Ca flux inactive | HEK293 Ca counter inactive | HEK293 Ca cntr2 inactive
Cc1ccc(NC(=O)CCNS(=O)(=O)c2ccc(Br)cc2)cc1S(=O)(=O)N1CCOCC1	none
COc1ccc(OC)c(S(=O)(=O)N2CCN(c3ccccc3)CC2)c1	none
COc1ccccc1CNC(=O)C1CCC(CNc2c(N3CCC(C)CC3)c(=O)c2=O)CC1 (configuration not stated)	MrgX1 PAM 6.6 | MrgX1 allo conf inactive | HEK293 Ca flux inactive | HEK293 Ca counter inactive | HEK293 Ca cntr2 inactive
CCN(CC)c1ccc(N=Cc2cc(Br)ccc2O)cc1	none
CCc1cc2cc(C)ccc2nc1SCC(=O)N1CCN(C(=O)c2ccco2)CC1	MrgX1 PAM 11 (no result: RGS4 inh, RGS4 act) | MrgX1 allo conf inactive | HEK293 Ca flux inactive | HEK293 Ca counter inactive | HEK293 Ca cntr2 inactive
C=CCN(CC=C)S(=O)(=O)c1ccc2nc(NC(=O)C(C)C)sc2c1	MrgX1 PAM 21 (no result: RGS4 inh, RGS4 act) | MrgX1 allo conf inactive | HEK293 Ca flux inactive | HEK293 Ca counter inactive | HEK293 Ca cntr2 inactive
COc1cc(C(O)P(=O)(OCC(C)C)c2ccc(N(C)C)cc2)cc(OC)c1OC (configuration not stated)	none
OCC1(O)OC[C@@H](O)[C@H]1O (some centres not stated)	none
O=C(Nc1ccncc1)c1ccc2c(c1)S(=O)(=O)c1ccccc1C2=O	none
CN1C(C(=O)NCc2cccc(C(F)(F)F)c2)CC2Cn3c(nc4cc(Cl)c(Cl)cc43)C21 (configuration not stated)	none
COc1ccc(C(C)C)cc1S(=O)(=O)N1CCN(c2ccccc2)CC1	MrgX1 PAM 15 | MrgX1 allo conf inactive | HEK293 Ca flux inactive | HEK293 Ca counter inactive | HEK293 Ca cntr2 inactive
N#C/C(=C/c1ccccc1)C(=O)NCc1ccccc1	none
C#CCOCCOCCOCCNc1nc(N2CCN(C(=O)CCCCCCCCCCNC(=O)[C@@H](CCC(=O)O)n3cc(CCCCCN)nn3)CC2)nc(N2CCN(C(=O)CCCCCCCCCCNC(=O)[C@H]([C@@H](C)CC)n3cc(CCCCCN)nn3)CC2)n1	none (no result: RGS4 inh, RGS4 act)
CS(=O)(=O)N1N=C(c2cccs2)CC1c1ccc(F)cc1 (configuration not stated)	MrgX1 PAM 21 | MrgX1 allo conf inactive | HEK293 Ca flux inactive | HEK293 Ca counter inactive | HEK293 Ca cntr2 inactive
COc1ccc(N=N/C(=C\O)C(=O)c2cccs2)cc1	none
CC(NC(=O)Cc1ccc(NC2=NC3CS(=O)(=O)CC3S2)cc1)c1ccccc1 (configuration not stated)	none
